From PubChem BioAssay
Calls of active or inactive are those of the source.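 Rule for the calls, unless noted: active = viability at or under a set limit in both replicates, limit being median viability minus 3 SD (cut at about 48% in these data, passing the limit was not always enough); inconclusive = at or under the limit in just one replicate; inactive = at or above the limit in both replicates.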

What was measured:
[1] = reducers of endogenous Her2 protein level, primary screen, SKBR3 breast tumor cells, AlphaScreen, ATP viability (AID 461;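 active = Her2 level under about 52% in both replicate screens, with viability over 70% of control, limit read from the data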;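 for Her2 level: lower value means less Her2 protein in the cells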;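 for viability: percent of carrier control wells set as 100% viability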); conditions: 18-24 h, measured here: SKBR3 viability, ATP luminescence, at 10 µM
[2] = target: Receptor tyrosine-protein kinase erbB-2 (Homo sapiens) (UniProt P04626); test: as above; conditions: 18-24 h, at 10 µM, stronger effect = lower value
Chain of Receptor tyrosine-protein kinase erbB-2 (Homo sapiens) (P04626 whole entry, looked up): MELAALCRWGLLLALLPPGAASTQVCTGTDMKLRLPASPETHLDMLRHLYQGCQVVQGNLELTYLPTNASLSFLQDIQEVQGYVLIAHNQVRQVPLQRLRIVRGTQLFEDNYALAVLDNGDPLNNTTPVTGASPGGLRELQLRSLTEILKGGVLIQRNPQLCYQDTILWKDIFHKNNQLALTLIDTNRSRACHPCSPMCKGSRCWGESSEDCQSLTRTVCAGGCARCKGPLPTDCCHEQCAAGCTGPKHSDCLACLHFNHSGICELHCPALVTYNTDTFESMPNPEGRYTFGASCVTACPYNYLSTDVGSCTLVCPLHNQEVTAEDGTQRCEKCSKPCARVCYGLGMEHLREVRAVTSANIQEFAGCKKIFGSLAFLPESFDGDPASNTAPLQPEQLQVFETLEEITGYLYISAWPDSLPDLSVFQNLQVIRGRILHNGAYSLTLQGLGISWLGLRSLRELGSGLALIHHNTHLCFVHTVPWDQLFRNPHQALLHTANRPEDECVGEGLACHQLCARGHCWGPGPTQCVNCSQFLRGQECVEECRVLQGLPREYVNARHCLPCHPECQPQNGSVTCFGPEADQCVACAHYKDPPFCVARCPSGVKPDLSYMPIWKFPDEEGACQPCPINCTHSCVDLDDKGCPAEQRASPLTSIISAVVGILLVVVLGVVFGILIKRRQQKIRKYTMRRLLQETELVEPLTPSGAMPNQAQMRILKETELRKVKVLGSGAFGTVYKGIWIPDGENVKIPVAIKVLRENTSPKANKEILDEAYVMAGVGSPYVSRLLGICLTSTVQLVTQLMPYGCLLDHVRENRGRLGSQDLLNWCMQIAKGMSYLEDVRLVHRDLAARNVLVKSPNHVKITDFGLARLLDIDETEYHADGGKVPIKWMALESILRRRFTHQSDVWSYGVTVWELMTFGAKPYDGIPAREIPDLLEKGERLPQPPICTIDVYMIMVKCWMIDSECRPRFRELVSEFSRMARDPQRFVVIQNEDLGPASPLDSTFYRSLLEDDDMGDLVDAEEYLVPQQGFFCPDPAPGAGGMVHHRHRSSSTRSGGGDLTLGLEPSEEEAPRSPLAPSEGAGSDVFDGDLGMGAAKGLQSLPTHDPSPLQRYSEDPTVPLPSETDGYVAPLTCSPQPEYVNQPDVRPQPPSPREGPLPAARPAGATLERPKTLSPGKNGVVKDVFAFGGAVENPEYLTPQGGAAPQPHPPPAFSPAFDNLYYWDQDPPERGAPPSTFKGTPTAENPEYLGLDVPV

[3] = SK-BR-3 cell growth inhibitors, pilot screen, 24 h, human (AID 572;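 active = viability at or below 10% of carrier control in both of two separate runs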;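 note: compound exposure lasted between 18 and 24 h rather than exactly 24 h; 100% = carrier-treated control wells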); conditions: SK-BR-3 viability, CellTiter-Glo luminescence, at 10 µM, stronger effect = lower value
[4] = HUVEC growth inhibition – cell-based, human, primary screen (AID 575;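 active = viability at or below 30% in both replicate assays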;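 note: 100% = median of untreated cell wells with 0.1% DMSO on each plate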); conditions: HUVEC proliferation, CellTiter-Glo luminescence, 72 h; at 10 µM; stronger effect = lower value
Method in brief: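 Test system: HUVEC primary cells. Quantity: 1250 endothelial cells in each well. Dosing: single-point 10 µM, DMSO 0.1% final. Incubation: 72 h treatment at 37 °C. Measured by: CTG luminescence. Control set: DMSO cell controls and MePR drug controls. Plate: collagen-coated 384-well format.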

[5] = growth inhibitors of H69AR lung tumor, primary screen, human, duplicate replicates (AID 580); conditions: H69AR lung tumor cells viability, ATP luminescence, 72 h; at 10 µM; stronger effect = lower value;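 note: 100% = mean luminescence of untreated wells and 0% = no signal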
[6] = reversal of MRP1-mediated doxorubicin resistance, pilot screen, H69AR cells, doxorubicin co-treatment (AID 601;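 active = viability loss from added drug above about 55%, and viability with drug at most 40%, in both replicates, limit read from the data, passing the limit was not always enough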); conditions: CellTiter-Glo, 72 h, at 10 µM; for differential viability (reversal): stronger effect = higher value
[7] = 384-well plate pilot, post-Golgi transport modulator project, inhibition of yeast transport mutant growth (AID 636; in the data active = inhibition above about 31%); conditions: absorbance 615 nm, about 18 h, stronger effect = higher value
[8] = growth suppression of yeast trafficking mutant, preliminary HTS, modulators of trafficking downstream of Golgi apparatus project, 1536-format plate, OD 615 nm (AID 637; in the data active = inhibition above about 30%); conditions: yeast transport mutant growth, absorbance 615 nm, 18 h; stronger effect = higher value
[9] = H69AR cells + 2 uM doxorubicin, measured here: viability with 2 uM doxorubicin, stronger effect = lower value
[10] = H69AR cells, compound alone cytotoxicity

SMILES	viability [1] [%]	Her2 level [2]	viability [3]	viability [4]	viability [5]	differential viability (reversal) ([6]; H69AR cells + 2 uM doxorubicin)	viability [6, 9] [%]	viability [6, 10] [%]	inhibition [7]	inhibition [8]
COCCN(C(=O)CNC(=O)c1ccco1)C(C(=O)NC1CCCCC1)c1cccc(OC)c1 (stereo not given)	96	103% (inactive)	96% (inactive)	88.1% (inactive)	102% (inactive)	12.6% (inactive)	89.6	102	-1.3% (inactive)	-1.17% (inactive)
COc1ccc(CNC(=O)Cn2nc(C(F)(F)F)c3c2CCC3)cc1	89.5	91.5% (inactive)	89.5% (inactive)	103% (inactive)	99.5% (inactive)	11.9% (inactive)	87.6	99.5	-6.13% (inactive)	5.74% (inactive)
O=C(NCC1CCCO1)c1cccc(N2C(=O)C3C4C=CC(C4)C3C2=O)c1 (stereo not given)	110	94% (inactive)	110% (inactive)	98.4% (inactive)	100% (inactive)	10.3% (inactive)	89.8	100	-6.4% (inactive)	-9.84% (inactive)
CCOC(=O)CN1CC23C=CC(O2)C(C(=O)NCc2ccc(F)cc2)C3C1=O (stereo not given)	88	93.5% (inactive)	88% (inactive)	102% (inactive)	98.9% (inactive)	12.5% (inactive)	86.4	98.9	-0.38% (inactive)	-0.17% (inactive)
COc1ccc(C)cc1NC(=O)CN1CCN(S(=O)(=O)c2ccc(Cl)cc2)CC1	81.5	87% (inactive)	81.5% (inactive)	74.7% (inactive)	82.6% (inactive)	25.3% (inactive)	57.3	82.6	-3.55% (inactive)	-2.17% (inactive)
Cc1cc(C)nc(NS(=O)(=O)c2ccc(NC(=O)Cn3c(=O)oc4ccccc43)cc2)n1	89.5	101% (inactive)	89.5% (inactive)	89% (inactive)	86.7% (inactive)	2.6% (inactive)	84.2	86.7	-0.9% (inactive)	2% (inactive)
Cn1c(CN2CCOCC2)nnc1SCC(=O)NCCc1ccccc1	104	83% (inactive)	104% (inactive)	73.6% (inactive)	91.8% (inactive)	11.4% (inactive)	80.4	91.8	-2.08% (inactive)	-2.86% (inactive)
COc1ccc(C(=O)N2CCN(C3CCCCC3)CC2)c(OC)c1	82.5	104% (inactive)	82.5% (inactive)	88.3% (inactive)	95.3% (inactive)	0.4% (inactive)	94.9	95.3	-2.53% (inactive)	11.8% (inactive)
CCOC(=O)N1CCC(NC(=O)c2ccc(OC)c(CN3CC(=O)N4CCCC4C3=O)c2)CC1 (stereo not given)	93.5	93% (inactive)	93.5% (inactive)	111% (inactive)	96% (inactive)	10% (inactive)	85.9	96	-5.92% (inactive)	-3.49% (inactive)
COc1ccc(-n2nc(C(=O)NCC(=O)NCC3CCCO3)c3ccccc3c2=O)cc1 (stereo not given)	120	86.5% (inactive)	120% (inactive)	103% (inactive)	85.5% (inactive)	-6.73% (inactive)	92.2	85.5	-0.78% (inactive)	1.15% (inactive)
Cn1c(=O)c2c3c(sc2n2c(SCC(=O)c4ccc(Cl)cc4)nnc12)COC(C)(C)C3	119	102% (inactive)	119% (inactive)	76.6% (inactive)	79.7% (inactive)	23.3% (inactive)	56.4	79.7	-0.91% (inactive)	-2.7% (inactive)
CO/C([O-])=N/c1c[n+](-c2ccc(C)cc2)no1	100	92.5% (inactive)	100% (inactive)	109% (inactive)	90.5% (inactive)	-0.875% (inactive)	91.3	90.5	-6.49% (inactive)	7.38% (inactive)
CCC(=O)Nc1cc(C)c(NC(=O)C23CC4CC(CC(C4)C2)C3)cn1	106	85% (inactive)	106% (inactive)	84.9% (inactive)	107% (inactive)	8.51% (inactive)	98	107	-3.65% (inactive)	-2.62% (inactive)
Cc1nc2sc(C(c3cccc(F)c3)N3CCN(C(=O)c4ccco4)CC3)c(O)n2n1 (stereo not given)	94	109% (inactive)	94% (inactive)	120% (inactive)	99.3% (inactive)	2.58% (inactive)	96.7	99.3	-5% (inactive)	-9.83% (inactive)
